Measured values taken from article PMC4476059 (Cell, 2015).

Columns and labels:
Assay type in all cases: cell-based
[1] = target: T1, full-length wild-type LPA1 (Homo sapiens, UniProt Q92633); assay: Ca2+ mobilization assay in B103 cells expressing full-length wild-type LPA1; conditions: read-out: EC50, Ca2+ mobilization assay; B103 cells heterologously expressing full-length wild-type LPA1; normalized to 3 μM 1-oleoyl-LPA (Figure 6D)
[2] = target: T1, full-length wild-type LPA1; assay: cAMP assay; conditions: read-out: EC50, cAMP assay; B103 cells expressing full-length wild-type LPA1; 10 μM forskolin; n=2 (Figure 6D)
LPA1 [3] = target: T2, LPA1 (Homo sapiens, UniProt Q92633); assay: Neurite retraction assay in B103 cells expressing LPA1; conditions: stable cell line expressing LPA1, 15 min treatment
T2 sequence (Q92633 whole entry): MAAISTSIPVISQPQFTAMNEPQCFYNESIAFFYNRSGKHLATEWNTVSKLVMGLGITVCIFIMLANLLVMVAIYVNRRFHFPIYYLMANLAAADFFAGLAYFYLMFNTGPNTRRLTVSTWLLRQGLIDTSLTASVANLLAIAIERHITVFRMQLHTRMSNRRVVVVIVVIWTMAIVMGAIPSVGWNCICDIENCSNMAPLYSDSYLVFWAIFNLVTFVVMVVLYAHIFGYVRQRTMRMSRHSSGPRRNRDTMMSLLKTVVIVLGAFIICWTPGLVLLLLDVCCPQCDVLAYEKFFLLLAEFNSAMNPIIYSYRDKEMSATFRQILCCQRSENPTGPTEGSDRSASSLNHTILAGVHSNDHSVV
How it was run: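 B103 rat neuroblastoma stable line carrying HA-tagged full-length human LPA1 (G418-selected, sorted for high anti-HA staining), serum-starved overnight in FreeStyle 293 medium. Cells were given ligands for 15 min at 37°C, washed, and fixed in 2% paraformaldehyde. Under the microscope, round cells lacking neurite extensions were counted and expressed as a percentage of observed cells.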

LPA1 [4] = target: T2, LPA1; assay: F-actin stress fiber formation assay in B103 cells expressing LPA1; conditions: 15 min treatment
How it was run: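 Rat neuroblastoma B103 cells stably expressing HA-tagged full-length human LPA1 (G418 selection, FACS-sorted for high anti-HA signal), starved overnight in FreeStyle 293 medium, then exposed to ligands for 15 min at 37°C. Cells were fixed with 2% paraformaldehyde, washed with 0.3% Triton X-100 in PBS, stained with 1 μg/mL rhodamine-phalloidin for 30 min at room temperature, and imaged by confocal microscopy.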

T1 sequence (Q92633 whole entry): as above

| SMILES | EC50 [1] [nM] | EC50 [2] [nM] | Neurite retraction (cell morphology change mediated by LPA1) (LPA1 [3]) | F-actin stress fiber formation (LPA1 [4]) |
| --- | --- | --- | --- | --- |
| CCCCC/C=C\C/C=C\C/C=C\C/C=C\CCCC(=O)OC[C@@H](O)COP(=O)(O)O [1-ALPA, 1-arachidonoyl-LPA] | 1120 ± 1480 | – | – | – |
| CCCCCCCC/C=C\CCCCCCCC(=O)OCC(O)COP(=O)(O)O (centres unmarked) [LPA 18:1 sn1, 1-oleoyl-LPA] | 146 ± 74 | 0.345 ± 0.202 | – | – |
| CCCCC/C=C\C/C=C\C/C=C\C/C=C\CCCC(=O)NCCOP(=O)(O)O [pAEA] | – | – | robust activation | activated |
